Data on 167 variants can be found in the RNAGym collection of RNA variant scans (doi:10.1126/science.aae0568).

B1: tRNA (parent)
chain: GUUCCGUUGGCGUAAUGGUAACGCGUCUCCCUCCUAAGGAGAAGACUGCGGGUUCGAGUCCCGUACGGAACG

This sample holds only a part of the variants without activity.

In this data set the parent is B1. Put plainly: yeast fitness relative to wild type (ratio to wild type); higher = fitter; tRNA-Arg(CCU), competitive growth, 37 C, YPD. The gist of the method: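 Start and end populations of a pooled competition were compared by 100-nucleotide paired-end sequencing of gene amplicons. The Saccharomyces cerevisiae strains carried tRNA-Arg(CCU) gene variants at the native genomic locus, synthesised with a 3% per-site mutation rate at 69 sites, and competed in YPD at 37°C for 24 hours in six parallel replicates. Darwinian fitness relative to wild type was based on the change in genotype frequencies. Genotypes required ≥ 100 starting reads, and estimates < 0.5 were set to 0.5.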
Take G18A C34U A43C U53G: the yeast fitness was at most 0.5.
On to G18C A20G C29A C49U, for which the yeast fitness is at most 0.5.
Consider G18C A20U C31U G48A C55U G68U, for which the yeast fitness was determined as 0.586.
In the case of G18C C31A A37G G58C, the yeast fitness is at most 0.5.
In the case of G18A A57C it was 0.626.
With G18A A57G the figure was 0.854; with G18A A57U, 0.588.
In the case of G18C A65U it was 0.691; in that of G17C U64C, 0.845; in that of G17C U64A, 0.662.
In the case of G18C A21G, the yeast fitness was determined as 0.643.
As to G18A G58C, the yeast fitness was 0.792.
With G18A G58A the figure was 0.765; with G18A C29A, 0.539; with G18A C49G C60G, at most 0.5.
As to G18C A37C, the yeast fitness amounted to 0.641.
Regarding G18C A37G, the yeast fitness stood at 0.577.
Regarding G18A G48A, the yeast fitness was found to be 0.765.
In the case of G18C A40G A42G G58C it was at most 0.5.
In the case of G18A C27U U28C C31A C55G it was at most 0.5; in that of G17U G38A G68A, at most 0.5; in that of G18C C31U C46U, at most 0.5.
As to G18C C29U G50C, the yeast fitness was at most 0.5.
As for G18A U26G G50C C62A G63C, the yeast fitness was at most 0.5.
With G18C C22U C34G A43U the figure was at most 0.5; with G18A A57G A69U, at most 0.5; with G17U G25A G50A G63C, at most 0.5.
G18C A40C C61U: the yeast fitness is at most 0.5.
Turning to G18A C24U G48C U53G, the yeast fitness was determined as 0.583.
With G18A C30U C55G G68A the figure was at most 0.5.
With G18A A20G A69C, the yeast fitness was at most 0.5.
In the case of G18C C30U C31U G48A it was at most 0.5.
With G18A C27U U28C C31A C55G C61A the figure was 0.572; with G18C C22U C31A C61G, at most 0.5.
Turning to G18A A20U A69U, the yeast fitness was 0.686.
In the case of G18A C33A A36C A43G C55G it was at most 0.5; in that of G18A C34U A40G C66G, at most 0.5; in that of G18C C22U C61U, at most 0.5.
In the case of G18A C34G G48C C49U it was 0.698.
With G18C C30U A42G C55A the figure was 0.533.
As to G18A C27A G48A, the yeast fitness amounted to 0.612.
For G18A U32A, the yeast fitness worked out at 0.513.
With G18A G41A C66G the figure was at most 0.5.
As to G18A C24U G68C, the yeast fitness was 0.538.
In the case of G18A U53A C62G it was at most 0.5; in that of G17U A21G C46U, 0.588; in that of G18A G41C U53A, 0.557.
With G18C C27A C55U G63C the figure was at most 0.5.
G18A C34U A43C U53G G68C: the yeast fitness is at most 0.5.
In the case of G18A G44A G68A it was at most 0.5.
In the case of G18A C24G C30U it was at most 0.5.
With G18A G25A G38A A57G the figure was at most 0.5.
Consider G18A G25C, for which the yeast fitness was 0.746.
G18C C27U C62G G63A C66G A69G: the yeast fitness was at most 0.5.
For G18A A42C, the yeast fitness amounted to 0.635.
For the variant G18A A42U, the yeast fitness was 0.683.
Regarding G18A U19A G56A C60U C61G, the yeast fitness was at most 0.5.
As for G18A G68U, the yeast fitness worked out at 0.711.
G18A G68A: the yeast fitness is 0.795.
Consider G18A G41C, for which the yeast fitness amounted to 0.658.
Turning to G18C C31G A36C A45G A65G, the yeast fitness worked out at 0.595.
With G18C C30U U64A the figure was at most 0.5; with G18A C31G A40G C49U G52C, 0.618; with G18C A43C C62A, at most 0.5.
In the case of G18A C29G A37G it was 0.598.
For G18A C24G G39C, the yeast fitness is at most 0.5.
In the case of G18A C34A C46U it was 0.692; in that of G18C C31U A43U, 0.588.
In the case of G18A A20G U54A A70G it was at most 0.5; in that of G18C C22U U26G C30G C55G C66A, at most 0.5; in that of G18A C22A C61A A65G A70U, 0.585.
For the variant G18A C31U G58A, the yeast fitness worked out at 0.643.
With G18A A21C G58C C60U the figure was at most 0.5; with G18C A36U A70U, at most 0.5; with G18A A69U, 0.896.
G18C C24A: the yeast fitness is at most 0.5.
Consider G18C C24U, for which the yeast fitness is 0.641.
In the case of G18C A37G G51A C61U C66A it was at most 0.5.
With G18C A21U C27U the figure was at most 0.5.
In the case of G17U U28A C29G C33U C34G A42U it was at most 0.5; in that of G17U G67C, 0.798; in that of G18A C29G C49G G63C, at most 0.5.
On to G18A A65U, for which the yeast fitness came out at 0.729.
With G18C C22G the figure was 0.682; with G18C C22U, 0.558.
In the case of G18A C49G, the yeast fitness came out at 0.74.
As to G18A C49A, the yeast fitness is 0.606.
With G18C C30G C62G the figure was at most 0.5.
In the case of G18A C22A C61A A65G it was at most 0.5; in that of G18A C29A C33U C60G, at most 0.5.
For G18C A20U C34U A40C C49U U64C C66U, the yeast fitness was 0.549.
Take G18C C29U A69C: the yeast fitness was at most 0.5.
With G18A U26A C27U C49U G58A A65G the figure was at most 0.5.
Turning to G18A, the yeast fitness was determined as 0.76.
In the case of G18C it was 0.659; in that of G18C A65C G68A, at most 0.5; in that of G18A C34G U54C, at most 0.5.
With G18A C30U G41C the figure was at most 0.5; with G18C C29U C49G, at most 0.5; with G18A C46A G51C C60U, at most 0.5.
Consider G18A U19C C22G C24A G39C A45C, for which the yeast fitness was 0.619.
Consider G18A G39A A40C A70U, for which the yeast fitness was at most 0.5.
In the case of G18A C22G C24G G50A A69C it was at most 0.5.
For G18C A36U A57U, the yeast fitness was at most 0.5.
In the case of G17U A69C A70G it was 0.643; in that of G18A U19A C61G, at most 0.5.
In the case of G18C A45C it was 0.695.
With G18C A45U G56U U64A A69C the figure was 0.786; with G18A C29U C31A A65G, at most 0.5.
As for G18A G25A C46U C55G A69C, the yeast fitness was at most 0.5.
With G18A U28A A42G A45C the figure was at most 0.5; with G18C C24U A40U G56A A65G C66U, at most 0.5.
With G18A A65U A69U, the yeast fitness turned out to be 0.718.
With G18A U26G G50C G63C the figure was 0.589; with G18A C33G C34G, at most 0.5; with G18A A57U A70C, 0.536.
With G18A C30U G41C G50A A65C the figure was at most 0.5.
G18C A43C G52A: the yeast fitness stood at 0.502.
As to G18C A45G G50U U53A, the yeast fitness was at most 0.5.
With G18C C30U A45C A69U the figure was at most 0.5.
With G18A C24U the figure was 0.646; with G18A C24G, 0.666; with G18A C31G A40G G52C, at most 0.5.
With G18C A57C the figure was 0.627; with G18C C29U C46U A57G, 0.636.
Regarding G18A A21U, the yeast fitness turned out to be 0.528.
With G18A U35A A40G C61U, the yeast fitness was at most 0.5.
For the variant G18A U32A U53C, the yeast fitness was at most 0.5.
For G18A C29U A37G, the yeast fitness is at most 0.5.
In the case of G18A U19A G51C U64C it was at most 0.5.
For the variant G18A A20U C27G U47A, the yeast fitness was at most 0.5.
In the case of G17U C55U A70G it was at most 0.5; in that of G18A A21U U32A, 0.593.
As to G18C C31A, the yeast fitness was found to be 0.634.
With G18C C24U A43C C46U G63C C66U, the yeast fitness is at most 0.5.
In the case of G18A G56A it was 0.705; in that of G18A G56C, 0.521; in that of G18A U26G G48C A65G, at most 0.5.
With G18A C34A A37U, the yeast fitness is at most 0.5.
For G18A U19A, the yeast fitness came to 0.594.
In the case of G18A C34A U47C it was at most 0.5.
For G18A U26C A40C U54A, the yeast fitness was at most 0.5.
In the case of G18A C34A C60A it was at most 0.5; in that of G18A G50A C61U, at most 0.5.
Regarding G18A A21C G23U U32A A42U G48C, the yeast fitness was at most 0.5.
With G18A A20C C34U A36U G39C A70U the figure was at most 0.5; with G18A U28C G50U, at most 0.5; with G18A A20U A36U A65U, at most 0.5.
In the case of G18A G48C C49A U53A G56A G58C, the yeast fitness is at most 0.5.
Take G18A A43G: the yeast fitness is 0.904.
In the case of G18A A43C it was 0.637.
Consider G18A A37U G68C, for which the yeast fitness is 0.579.
For the variant G18A A21G C66U, the yeast fitness was at most 0.5.
As for G18C C30G A65C, the yeast fitness is 0.541.
With G18A G38A the figure was 0.73; with G18A C55U G56C A70G, at most 0.5.
For G18C C27G U28C U47C U59A A65G, the yeast fitness was found to be 0.61.
With G18C A57G U59A C62U the figure was at most 0.5; with G18C A37U G48C C49A, at most 0.5.
With G18C C30U C33U C49U the figure was 0.608; with G18A A20U C27G, 0.526.
With G18C C29U A37G the figure was at most 0.5.
For the variant G17U C46G U54G, the yeast fitness is at most 0.5.
In the case of G18A C29U G52C it was at most 0.5; in that of G18A C22A A37C G48A, at most 0.5.
As to G18C A69C, the yeast fitness turned out to be 0.642.
As for G18A G58C G68A, the yeast fitness was at most 0.5.
